Data reported in ChEMBL document CHEMBL1629597, “In vitro evaluation of the antimicrobial activity of ceftaroline against cephalosporin-resistant isolates of Streptococcus pneumoniae” (2009).
≈ marks a conversion by molar mass, not a printed value.

Legend:
Assay type in all cases: functional
[1] = tested on: Streptococcus pneumoniae; test: Antimicrobial activity against Streptococcus pneumoniae R6 by broth microdilution method
How it was run: (§1)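 Reference broth microdilution MIC per CLSI guidelines, testing ceftaroline, penicillin, ceftriaxone and cefotaxime against susceptible laboratory strain R6 and R6 transformants. The transformants carry pbp and/or murM genes with β-lactam-resistance mutations, or genomic DNA, from donors 3191 (Hungarian clone) and 72521 (French isolate). MICs are in μg/ml.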

[2] = tested on: Streptococcus pneumoniae; test: Antimicrobial activity against Streptococcus pneumoniae by broth microdilution method
[3] = tested on: Streptococcus pneumoniae; test: Antimicrobial activity against Streptococcus pneumoniae 3191 by broth microdilution method
[4] = tested on: Streptococcus pneumoniae; test: Antimicrobial activity against Streptococcus pneumoniae 72521 by broth microdilution method
[5] = tested on: Streptococcus pneumoniae; test: Antimicrobial activity against Streptococcus pneumoniae R6 transformed with Streptococcus pneumoniae 3191 pbp2x gene by broth microdilution method; how it was run: as §1
[6] = tested on: Streptococcus pneumoniae; test: Antimicrobial activity against Streptococcus pneumoniae R6 transformed with Streptococcus pneumoniae 3191 pbp2b, pbp1a and murM genes by broth microdilution method; how it was run: as §1
[7] = tested on: Streptococcus pneumoniae; test: Antimicrobial activity against Streptococcus pneumoniae R6 transformed with Streptococcus pneumoniae 3191 pbp2x and pbp1a genes by broth microdilution method; how it was run: as §1
[8] = tested on: Streptococcus pneumoniae; test: Antimicrobial activity against Streptococcus pneumoniae R6 transformed with Streptococcus pneumoniae 72521 pbp2x and pbp2b genes by broth microdilution method; how it was run: as §1
[9] = tested on: Streptococcus pneumoniae; test: Antimicrobial activity against Streptococcus pneumoniae R6 transformed with Streptococcus pneumoniae 3191 pbp2x and pbp2b genes by broth microdilution method; how it was run: as §1
[10] = tested on: Streptococcus pneumoniae; test: Antimicrobial activity against Streptococcus pneumoniae R6 transformed with Streptococcus pneumoniae 3191 pbp2x and Streptococcus pneumoniae 72521 pbp2b genes by broth microdilution method; how it was run: as §1
[11] = tested on: Streptococcus pneumoniae; test: Antimicrobial activity against Streptococcus pneumoniae R6 transformed with Streptococcus pneumoniae 72521 pbp2x, pbp1a and pbp2b genes by broth microdilution method; how it was run: as §1
[12] = tested on: Streptococcus pneumoniae; test: Antimicrobial activity against Streptococcus pneumoniae R6 transformed with Streptococcus pneumoniae 72521 pbp2x, pbp2b and Streptococcus pneumoniae 3191 pbp1a genes by broth microdilution method; how it was run: as §1
[13] = tested on: Streptococcus pneumoniae; test: Antimicrobial activity against Streptococcus pneumoniae R6 transformed with Streptococcus pneumoniae 72521 genomic DNA, pbp2x, pbp1a and pbp2b genes by broth microdilution method; how it was run: as §1
[14] = tested on: Streptococcus pneumoniae; test: Antimicrobial activity against Streptococcus pneumoniae R6 transformed with Streptococcus pneumoniae 72521 pbp2x, pbp1a, pbp2b genes and Streptococcus pneumoniae 3191 genomic DNA by broth microdilution method; how it was run: as §1
[15] = tested on: Streptococcus pneumoniae; test: Antimicrobial activity against Streptococcus pneumoniae R6 transformed with Streptococcus pneumoniae 72521 pbp2x, pbp1a, pbp2b and Streptococcus pneumoniae 3191 murM genes by broth microdilution method; how it was run: as §1
[16] = tested on: Streptococcus pneumoniae; test: Antimicrobial activity against Streptococcus pneumoniae R6 transformed with Streptococcus pneumoniae 3191 pbp2x, pbp2b, murM and Streptococcus pneumoniae 72521 pbp1a genes by broth microdilution method; how it was run: as §1
[17] = tested on: Streptococcus pneumoniae; test: Antimicrobial activity against Streptococcus pneumoniae R6 transformed with Streptococcus pneumoniae 72521 genomic DNA, pbp2x, pbp1a, pbp2b and Streptococcus pneumoniae 3191 pbp1a genes by broth microdilution method; how it was run: as §1
[18] = tested on: Streptococcus pneumoniae; test: Antimicrobial activity against Streptococcus pneumoniae R6 transformed with Streptococcus pneumoniae 72521 murM, pbp2x, pbp2b and Streptococcus pneumoniae 3191 pbp1a genes by broth microdilution method; how it was run: as §1
[19] = tested on: Streptococcus pneumoniae; test: Antimicrobial activity against Streptococcus pneumoniae R6 transformed with Streptococcus pneumoniae 3191 pbp2x, pbp2b, pbp1a and Streptococcus pneumoniae 72521 murM genes by broth microdilution method; how it was run: as §1
[20] = tested on: Streptococcus pneumoniae; test: Antimicrobial activity against Streptococcus pneumoniae R6 transformed with Streptococcus pneumoniae 3191 pbp2x, pbp2b, pbp1a genes by broth microdilution method; how it was run: as §1
[21] = tested on: Streptococcus pneumoniae; test: Antimicrobial activity against Streptococcus pneumoniae R6 transformed with Streptococcus pneumoniae 72521 pbp2x gene by broth microdilution method; how it was run: as §1

Row | SMILES | MIC [1] [µg/mL] | MIC50 [2] [µg/mL] | MIC90 [2] [µg/mL] | MIC [3] [µg/mL] | MIC [4] [µg/mL] | MIC [5] [µg/mL] | MIC [6] [µg/mL] | MIC [7] [µg/mL] | MIC [8] [µg/mL] | MIC [9] [µg/mL] | MIC [10] [µg/mL] | MIC [11] [µg/mL] | MIC [12] [µg/mL] | MIC [13] [µg/mL] | MIC [14] [µg/mL] | MIC [15] [µg/mL] | MIC [16] [µg/mL] | MIC [17] [µg/mL] | MIC [18] [µg/mL] | MIC [19] [µg/mL] | further results
1 | CC1(C)S[C@@H]2[C@H](NC(=O)[C@H](N)c3ccc(O)cc3)C(=O)N2[C@H]1C(=O)O [AMOXICILLIN] | ≤ 0.015 | 8 (≈ 21.9 µM) | > 8 | 8 (≈ 21.9 µM) | 8 (≈ 21.9 µM) | 0.047 (≈ 0.129 µM) | 0.023 (≈ 0.0629 µM) | 0.032 (≈ 0.0876 µM) | 0.094 (≈ 0.257 µM) | 0.19 (≈ 0.52 µM) | 0.19 (≈ 0.52 µM) | 0.5 (≈ 1.37 µM) | 0.75 (≈ 2.05 µM) | 1 (≈ 2.74 µM) | 1 (≈ 2.74 µM) | 1 (≈ 2.74 µM) | 1.5 (≈ 4.1 µM) | 1.5 (≈ 4.1 µM) | 3 (≈ 8.21 µM) | 4 (≈ 10.9 µM) | MIC [20]: 4 µg/mL (≈ 10.9 µM)
2 | CO/N=C(\C(=O)N[C@@H]1C(=O)N2C(C(=O)O)=C(COC(C)=O)CS[C@H]12)c1csc(N)n1 [CEFOTAXIME] | 0.03 (≈ 0.0659 µM) | 8 (≈ 17.6 µM) | 8 (≈ 17.6 µM) | 4 (≈ 8.78 µM) | 2 (≈ 4.39 µM) | 0.03 (≈ 0.0659 µM) | 0.03 (≈ 0.0659 µM) | 0.06 (≈ 0.132 µM) | 0.5 (≈ 1.1 µM) | 0.5 (≈ 1.1 µM) | 1 (≈ 2.2 µM) | 2 (≈ 4.39 µM) | 2 (≈ 4.39 µM) | 2 (≈ 4.39 µM) | 2 (≈ 4.39 µM) | 2 (≈ 4.39 µM) | 2 (≈ 4.39 µM) | 4 (≈ 8.78 µM) | 4 (≈ 8.78 µM) | 16 (≈ 35.1 µM) | MIC [21]: 0.06 µg/mL (≈ 0.132 µM); MIC [20]: 16 µg/mL (≈ 35.1 µM)
3 | CO/N=C(\C(=O)N[C@@H]1C(=O)N2C(C(=O)O)=C(CSc3nc(=O)c(O)nn3C)CS[C@H]12)c1csc(N)n1 [CEFTRIAXONE] | 0.03 (≈ 0.0541 µM) | 8 (≈ 14.4 µM) | 8 (≈ 14.4 µM) | 8 (≈ 14.4 µM) | 4 (≈ 7.21 µM) | 2 (≈ 3.61 µM) | 0.06 (≈ 0.108 µM) | 2 (≈ 3.61 µM) | 1 (≈ 1.8 µM) | 1 (≈ 1.8 µM) | 2 (≈ 3.61 µM) | 0.5 (≈ 0.902 µM) | 2 (≈ 3.61 µM) | 0.5 (≈ 0.902 µM) | 2 (≈ 3.61 µM) | 1 (≈ 1.8 µM) | 4 (≈ 7.21 µM) | 2 (≈ 3.61 µM) | 4 (≈ 7.21 µM) | 8 (≈ 14.4 µM) | MIC [21]: 0.5 µg/mL (≈ 0.902 µM); MIC [20]: 4 µg/mL (≈ 7.21 µM)
4 | C[C@@H](O)[C@H]1C(=O)N2C(C(=O)O)=C(S[C@@H]3CN[C@H](C(=O)N(C)C)C3)[C@H](C)[C@H]12 [MEROPENEM] | – | 1 (≈ 2.61 µM) | 2 (≈ 5.22 µM) | – | – | – | – | – | – | – | – | – | – | – | – | – | – | – | – | – | –
5 | CC1(C)S[C@@H]2[C@H](NC(=O)Cc3ccccc3)C(=O)N2[C@H]1C(=O)O [PENICILLIN G] | 0.015 (≈ 0.0449 µM) | 8 (≈ 23.9 µM) | 8 (≈ 23.9 µM) | 16 (≈ 47.8 µM) | 4 (≈ 12 µM) | 2 (≈ 5.98 µM) | 0.03 (≈ 0.0897 µM) | 2 (≈ 5.98 µM) | 0.5 (≈ 1.5 µM) | 1 (≈ 2.99 µM) | 2 (≈ 5.98 µM) | 0.5 (≈ 1.5 µM) | 1 (≈ 2.99 µM) | 1 (≈ 2.99 µM) | 8 (≈ 23.9 µM) | 1 (≈ 2.99 µM) | 8 (≈ 23.9 µM) | 2 (≈ 5.98 µM) | 2 (≈ 5.98 µM) | 8 (≈ 23.9 µM) | MIC [21]: 0.5 µg/mL (≈ 1.5 µM); MIC [20]: 4 µg/mL (≈ 12 µM)
